By GI50 is commonly meant the concentration giving 50% growth inhibition. What is called TGI is the concentration giving total growth inhibition.

One experiment relates to MCF7. Kind of experiment: Cytotoxicity against human MCF7 cells assessed as reduction in cell viability after 48 hrs by SRB assay. Format: functional. In short, it runs like this:
(§1)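 Followed the NCI SRB protocol: cells exposed 48 h to a range of concentrations. GI50 is the concentration giving 50% net growth inhibition; TGI is 100% growth inhibition; LC50 kills 50% of initial cells. Mean ± SE of three separate experiments.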

The next experiment concerns SK-BR-3. Kind of experiment: Cytotoxicity against human SK-BR-3 cells assessed as reduction in cell viability incubated for 48 hrs by SRB assay. Format: functional. The essentials:
as §1

Regarding `NC[C@H]1COC[C@](c2ccccc2)(C2CCCCC2)O1` (relative stereo), in the experiment with MCF7, the concentration for 50% growth inhibition (GI50) came to 65.3 µM, the LC50 (concentration killing 50% of initial cells) amounted to 176 µM and the TGI stood at 107 µM. In the experiment on SK-BR-3, the GI50 worked out at 23.8 µM, the LC50 (concentration killing 50% of initial cells) is more than 300 µM and the concentration for total growth inhibition (TGI) was found to be 192 µM.

Consider `NC[C@@H]1COC[C@](c2ccccc2)(C2CCCCC2)O1` (relative stereo), for which, in the experiment with MCF7, the 50% growth inhibitory concentration (GI50) was determined as 89.7 µM, the LC50 (concentration killing 50% of initial cells) was determined as 244 µM and the TGI amounted to 148 µM. Also, in the experiment on SK-BR-3, the GI50 turned out to be 25.8 µM, the LC50 (concentration killing 50% of initial cells) was more than 300 µM and the TGI was 180 µM.

As for `C[C@]12N[C@H](Cc3ccccc31)c1ccccc12` [DIZOCILPINE], in the experiment with MCF7, the concentration for 50% growth inhibition (GI50) was more than 300 µM and the TGI was more than 300 µM. Besides, in the experiment on SK-BR-3, the concentration for 50% growth inhibition (GI50) is more than 300 µM and the TGI is more than 300 µM.

(Values after ChEMBL document CHEMBL4665645, “Role of the NMDA Receptor in the Antitumor Activity of Chiral 1,4-Dioxane Ligands in MCF-7 and SKBR3 Breast Cancer Cells” (ACS Med Chem Lett, 2019).)
